{"source": "ChEMBL document CHEMBL4813946", "about": "“Discovery of novel 4-azaaryl-N-phenylpyrimidin-2-amine derivatives as potent and selective FLT3 inhibitors for acute myeloid leukaemia with FLT3 mutations” (Eur J Med Chem, 2021)", "key": {"[1]": {"test_system": "MV4-11", "experiment": "Induction of apoptosis in human MV4-11 cells assessed as early apoptotic cells at 10 x GI50 concentration incubated for 48 hrs by annexin V-FITC and propidium iodide staining based flow cytometry (reference value: 1.08 %)", "format": "functional"}, "[2]": {"test_system": "U-937", "experiment": "Induction of apoptosis in human U937 cells assessed as necrotic cells at 5 x GI50 concentration incubated for 48 hrs by annexin V-FITC staining based flow cytometry (reference value: 1.16 %)", "format": "functional"}, "[3]": {"test_system": "NB-4", "experiment": "Antiproliferative activity against human NB-4 cells harboring wild type FLT3 assessed as reduction in cell viability after 72 hrs by resazurin assay", "format": "functional", "method_in_brief": "(§1)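 Cells seeded and pre-incubated 24 h at 37 °C, 5% CO2, then given a five-fold dilution series of compound (from 10 mM DMSO stock) in medium, in triplicate. Resazurin added after 72 h exposure, 4 h in dark at 37 °C. Fluorescence read at 570/585 nm, normalised to DMSO vehicle. GI50 by non-linear regression; mean ± SD of at least two replicates.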"}, "[4]": {"test_system": "MV4-11", "experiment": "Induction of apoptosis in human MV4-11 cells assessed as necrotic cells at 5 x GI50 concentration incubated for 48 hrs by annexin V-FITC and propidium iodide staining based flow cytometry (reference value: 0.45 %)", "format": "functional"}, "[5]": {"test_system": "MV4-11", "experiment": "Induction of apoptosis in human MV4-11 cells assessed as early apoptotic cells at 1 x GI50 concentration incubated for 48 hrs by annexin V-FITC and propidium iodide staining based flow cytometry (reference value: 1.08 %)", "format": "functional"}, "[6]": {"test_system": "THP-1", "experiment": "Antiproliferative activity against human THP-1 cells harboring wild type FLT3 assessed as reduction in cell viability after 72 hrs by resazurin assay", "format": "functional", "method_in_brief": "as §1"}, "[7]": {"test_system": "MV4-11", "experiment": "Induction of apoptosis in human MV4-11 cells assessed as early apoptotic cells at 10 x GI50 concentration incubated for 24 hrs by annexin V-FITC and propidium iodide staining based flow cytometry (reference value: 2.12 %)", "format": "functional"}, "[8]": {"test_system": "MV4-11", "experiment": "Antiproliferative activity against human MV4-11 cells harboring FLT3-ITD mutant assessed as reduction in cell viability after 72 hrs by resazurin assay", "format": "functional", "method_in_brief": "as §1"}, "[9]": {"target": "Receptor-type tyrosine-protein kinase FLT3 (Homo sapiens) (UniProt P36888)", "sequence (P36888 whole entry)": "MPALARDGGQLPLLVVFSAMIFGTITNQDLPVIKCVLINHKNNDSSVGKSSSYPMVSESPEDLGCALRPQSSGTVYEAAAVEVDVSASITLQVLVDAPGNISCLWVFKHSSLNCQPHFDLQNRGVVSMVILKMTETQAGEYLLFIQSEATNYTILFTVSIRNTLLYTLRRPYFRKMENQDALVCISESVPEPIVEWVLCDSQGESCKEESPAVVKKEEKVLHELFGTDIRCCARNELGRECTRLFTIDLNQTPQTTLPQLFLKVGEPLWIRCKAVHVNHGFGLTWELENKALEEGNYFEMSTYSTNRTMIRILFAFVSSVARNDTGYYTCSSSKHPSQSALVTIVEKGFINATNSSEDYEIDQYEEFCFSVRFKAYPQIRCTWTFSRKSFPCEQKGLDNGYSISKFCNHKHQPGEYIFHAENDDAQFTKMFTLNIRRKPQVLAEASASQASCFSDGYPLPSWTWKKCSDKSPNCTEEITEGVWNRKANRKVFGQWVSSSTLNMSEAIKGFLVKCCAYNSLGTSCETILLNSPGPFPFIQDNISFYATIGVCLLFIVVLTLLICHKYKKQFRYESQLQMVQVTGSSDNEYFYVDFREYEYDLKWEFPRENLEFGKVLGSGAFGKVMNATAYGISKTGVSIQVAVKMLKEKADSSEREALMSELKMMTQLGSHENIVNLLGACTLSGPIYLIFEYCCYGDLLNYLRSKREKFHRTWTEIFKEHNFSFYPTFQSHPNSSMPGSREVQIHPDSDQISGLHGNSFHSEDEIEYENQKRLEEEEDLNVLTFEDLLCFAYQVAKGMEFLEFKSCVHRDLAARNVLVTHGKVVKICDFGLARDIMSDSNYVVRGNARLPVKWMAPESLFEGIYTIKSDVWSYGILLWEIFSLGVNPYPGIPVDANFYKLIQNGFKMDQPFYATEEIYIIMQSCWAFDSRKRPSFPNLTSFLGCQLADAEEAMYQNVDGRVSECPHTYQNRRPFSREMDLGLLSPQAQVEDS", "experiment": "Inhibition of FLT3-mediated signalling pathway in human MV4-11 cells assessed as inhibition of ERK phosphorylation upto 20 x GI50 concentration incubated for 6 hrs by western blot analysis", "format": "cell-based", "method_in_brief": "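Cells lysed in phosphate lysis buffer with protease inhibitors and protein quantified. Western blots probed phospho and total STAT5, AKT, ERK, S6RP and eIF4E, plus full-length and cleaved PARP and caspase-3, with β-actin as loading control. At least two independent experiments.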"}, "[10]": {"experiment": "Inhibition of FLT3 ITD-NPOS mutant (unknown origin) incubated for 120 mins by ADP-glo based luminescence assay", "parameters": "species or system Homo sapiens"}, "[11]": {"test_system": "U-937", "experiment": "Induction of apoptosis in human U937 cells assessed as late apoptotic cells at 20 x GI50 concentration incubated for 48 hrs by annexin V-FITC staining based flow cytometry (reference value: 9.82 %)", "format": "functional"}, "[12]": {"test_system": "MV4-11", "experiment": "Induction of apoptosis in human MV4-11 cells assessed as late apoptotic cells at 5 x GI50 concentration incubated for 24 hrs by annexin V-FITC and propidium iodide staining based flow cytometry (reference value: 12.45 %)", "format": "functional"}, "[13]": {"test_system": "MV4-11", "experiment": "Induction of apoptosis in human MV4-11 cells assessed as viable cells at 1 x GI50 concentration incubated for 24 hrs by annexin V-FITC and propidium iodide staining based flow cytometry (reference value: 84.68 %)", "format": "functional"}, "[14]": {"test_system": "U-937", "experiment": "Induction of apoptosis in human U937 cells assessed as early apoptotic cells at 10 x GI50 concentration incubated for 48 hrs by annexin V-FITC staining based flow cytometry (reference value: 2.78 %)", "format": "functional"}, "[15]": {"test_system": "MV4-11", "experiment": "Induction of apoptosis in human MV4-11 cells assessed as late apoptotic cells at 10 x GI50 concentration incubated for 24 hrs by annexin V-FITC and propidium iodide staining based flow cytometry (reference value: 12.45 %)", "format": "functional"}, "[16]": {"test_system": "MV4-11", "experiment": "Induction of apoptosis in human MV4-11 cells assessed as late apoptotic cells at 20 x GI50 concentration incubated for 48 hrs by annexin V-FITC and propidium iodide staining based flow cytometry (reference value: […] %)", "format": "functional"}, "[17]": {"test_system": "MV4-11", "experiment": "Induction of apoptosis in human MV4-11 cells assessed as early apoptotic cells at 5 x GI50 concentration incubated for 24 hrs by annexin V-FITC and propidium iodide staining based flow cytometry (reference value: 2.12 %)", "format": "functional"}, "[18]": {"test_system": "U-937", "experiment": "Induction of apoptosis in human U937 cells assessed as late apoptotic cells at 20 x GI50 concentration incubated for 24 hrs by annexin V-FITC and propidium iodide staining based flow cytometry (reference value: […] %)", "format": "functional"}, "[19]": {"test_system": "U-937", "experiment": "Induction of apoptosis in human U937 cells assessed as necrotic cells at 20 x GI50 concentration incubated for 24 hrs by annexin V-FITC and propidium iodide staining based flow cytometry (reference value: 10.30 %)", "format": "functional"}, "[20]": {"test_system": "MV4-11", "experiment": "Induction of apoptosis in human MV4-11 cells assessed as necrotic cells at 1 x GI50 concentration incubated for 48 hrs by annexin V-FITC and propidium iodide staining based flow cytometry (reference value: 0.45 %)", "format": "functional"}, "[21]": {"test_system": "MV4-11", "experiment": "Induction of apoptosis in human MV4-11 cells assessed as viable cells at 1 x GI50 concentration incubated for 48 hrs by annexin V-FITC and propidium iodide staining based flow cytometry (reference value: 91.87 %)", "format": "functional"}, "[22]": {"test_system": "MV4-11", "experiment": "Induction of apoptosis in human MV4-11 cells assessed as early apoptotic cells at 20 x GI50 concentration incubated for 48 hrs by annexin V-FITC and propidium iodide staining based flow cytometry (reference value: 1.08 %)", "format": "functional"}, "[23]": {"test_system": "MV4-11", "experiment": "Induction of apoptosis in human MV4-11 cells assessed as late apoptotic cells at 5 x GI50 concentration incubated for 48 hrs by annexin V-FITC and propidium iodide staining based flow cytometry (reference value: 6.59 %)", "format": "functional"}, "[24]": {"test_system": "U-937", "experiment": "Induction of apoptosis in human U937 cells assessed as late apoptotic cells at 1 x GI50 concentration incubated for 48 hrs by annexin V-FITC staining based flow cytometry (reference value: 9.82 %)", "format": "functional"}, "[25]": {"test_system": "MV4-11", "experiment": "Induction of apoptosis in human MV4-11 cells assessed as necrotic cells at 1 x GI50 concentration incubated for 24 hrs by annexin V-FITC and propidium iodide staining based flow cytometry (reference value: 0.75 %)", "format": "functional"}, "[26]": {"test_system": "U-937", "experiment": "Induction of apoptosis in human U937 cells assessed as necrotic cells at 5 x GI50 concentration incubated for 24 hrs by annexin V-FITC and propidium iodide staining based flow cytometry (reference value: 1.10 %)", "format": "functional"}, "[27]": {"test_system": "U-937", "experiment": "Induction of apoptosis in human U937 cells assessed as necrotic cells at 10 x GI50 concentration incubated for 48 hrs by annexin V-FITC staining based flow cytometry (reference value: 1.16 %)", "format": "functional"}, "[28]": {"test_system": "U-937", "experiment": "Induction of apoptosis in human U937 cells assessed as early apoptotic cells at 10 x GI50 concentration incubated for 24 hrs by annexin V-FITC and propidium iodide staining based flow cytometry (reference value: 1.81 %)", "format": "functional"}, "[29]": {"test_system": "U-937", "experiment": "Induction of apoptosis in human U937 cells assessed as early apoptotic cells at 5 x GI50 concentration incubated for 24 hrs by annexin V-FITC and propidium iodide staining based flow cytometry (Rvb =1.81 %)", "format": "functional"}}, "note": "pKi: −log10 of the molar value. Calls of active or inactive are those of the source. No cut-off for these calls is given here."}
{"smiles": "CC(=O)N1CCN(c2ccc(Nc3nccc(-c4cn(C)c5ncccc45)n3)cc2)CC1", "values": [{"measurement": "Activity", "setting": "[1]", "value": 2.72, "unit": "%"}, {"measurement": "Activity", "setting": "[2]", "value": 1.19, "unit": "%"}, {"measurement": "GI50", "setting": "[3]", "value": 1060, "unit": "nM"}, {"measurement": "Activity", "setting": "[4]", "value": 0.86, "unit": "%"}, {"measurement": "Activity", "setting": "[5]", "value": 2.99, "unit": "%"}, {"measurement": "GI50", "setting": "[6]", "value": 7720, "unit": "nM"}, {"measurement": "Activity", "setting": "[7]", "value": 2.54, "unit": "%"}, {"measurement": "GI50", "setting": "[8]", "value": 74, "unit": "nM"}, {"measurement": "inhibition", "setting": "[9]", "value": "Active"}, {"measurement": "pKi", "setting": "[10]", "value": 6.58}, {"measurement": "Activity", "setting": "[11]", "value": 14.5, "unit": "%"}, {"measurement": "Activity", "setting": "[12]", "value": 16.42, "unit": "%"}, {"measurement": "Activity", "setting": "[13]", "value": 81.75, "unit": "%"}, {"measurement": "Activity", "setting": "[14]", "value": 3.06, "unit": "%"}, {"measurement": "Activity", "setting": "[15]", "value": 20.33, "unit": "%"}, {"measurement": "Activity", "setting": "[16]", "value": 1.56, "unit": "%"}, {"measurement": "Activity", "setting": "[17]", "value": 1.91, "unit": "%"}, {"measurement": "Activity", "setting": "[18]", "value": 1.64, "unit": "%"}, {"measurement": "Activity", "setting": "[19]", "value": 10.43, "unit": "%"}, {"measurement": "Activity", "setting": "[20]", "value": 0.8, "unit": "%"}, {"measurement": "Activity", "setting": "[21]", "value": 89.25, "unit": "%"}, {"measurement": "Activity", "setting": "[22]", "value": 2.17, "unit": "%"}, {"measurement": "Activity", "setting": "[23]", "value": 9.25, "unit": "%"}, {"measurement": "Activity", "setting": "[24]", "value": 9.22, "unit": "%"}, {"measurement": "Activity", "setting": "[25]", "value": 1.74, "unit": "%"}, {"measurement": "Activity", "setting": "[26]", "value": 1.7, "unit": "%"}, {"measurement": "Activity", "setting": "[27]", "value": 1.57, "unit": "%"}, {"measurement": "Activity", "setting": "[28]", "value": 2.48, "unit": "%"}, {"measurement": "Activity", "setting": "[29]", "value": 2.15, "unit": "%"}]}
